Results taken from ChEMBL document CHEMBL1129688, “ATP-citrate lyase as a target for hypolipidemic intervention. Design and synthesis of 2-substituted butanedioic acids as novel, potent inhibitors of the enzyme” (J Med Chem, 1996).

Key:
[1] = target: T1, ATP-citrate synthase (Homo sapiens) (UniProt P53396); experiment: Inhibitory activity against human recombinant ATP-Citrate Lyase activity was measured by the […] dehydrogenase catalyzed reduction of oxaloacetate by NADH; details: concentration not given here
T1 sequence (whole entry): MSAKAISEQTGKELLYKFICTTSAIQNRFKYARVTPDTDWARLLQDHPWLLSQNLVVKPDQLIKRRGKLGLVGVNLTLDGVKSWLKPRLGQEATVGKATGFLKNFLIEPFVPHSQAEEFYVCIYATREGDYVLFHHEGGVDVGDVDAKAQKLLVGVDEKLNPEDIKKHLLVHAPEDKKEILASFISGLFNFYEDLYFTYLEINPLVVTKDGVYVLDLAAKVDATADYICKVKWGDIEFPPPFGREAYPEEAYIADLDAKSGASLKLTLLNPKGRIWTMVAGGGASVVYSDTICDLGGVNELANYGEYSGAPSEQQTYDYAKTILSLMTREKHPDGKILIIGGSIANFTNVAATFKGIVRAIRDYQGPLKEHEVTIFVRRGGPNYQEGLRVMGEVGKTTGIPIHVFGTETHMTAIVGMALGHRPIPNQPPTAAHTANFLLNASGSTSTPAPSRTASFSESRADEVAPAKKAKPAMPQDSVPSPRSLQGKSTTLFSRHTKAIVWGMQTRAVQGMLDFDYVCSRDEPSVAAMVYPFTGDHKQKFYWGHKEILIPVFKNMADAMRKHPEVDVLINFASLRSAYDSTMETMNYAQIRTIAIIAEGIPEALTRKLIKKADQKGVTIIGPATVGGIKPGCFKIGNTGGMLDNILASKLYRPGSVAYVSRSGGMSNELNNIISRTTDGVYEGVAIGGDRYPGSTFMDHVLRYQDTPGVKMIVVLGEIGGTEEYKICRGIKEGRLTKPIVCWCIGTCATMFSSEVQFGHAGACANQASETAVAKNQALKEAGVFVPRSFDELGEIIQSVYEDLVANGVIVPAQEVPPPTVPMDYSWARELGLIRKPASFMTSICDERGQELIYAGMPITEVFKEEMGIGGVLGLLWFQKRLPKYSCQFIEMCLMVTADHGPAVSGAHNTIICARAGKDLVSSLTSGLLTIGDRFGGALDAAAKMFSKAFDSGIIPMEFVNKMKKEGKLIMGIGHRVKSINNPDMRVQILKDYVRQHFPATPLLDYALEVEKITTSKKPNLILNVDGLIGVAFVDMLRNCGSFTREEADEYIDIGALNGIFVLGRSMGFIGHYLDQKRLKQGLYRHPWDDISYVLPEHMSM
How it was run: (§1)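 Purified rat ACL or recombinant human ACL was assayed by coupling oxaloacetate formation to malate dehydrogenase reduction with NADH. Buffer: Tris 100 mM pH 8.0, MgCl2 10 mM, KCl 10 mM, DTT 10 mM, plus ATP and NADH. CoA was 200 μM, and citrate was added to 100 μM (its Km) to start the reaction. A340 decrease was followed over 20 min. Ki came from fitting v = Vmax/(2 + [I]/Ki), assuming citrate-competitive inhibition.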

[2] = target: T2, ATP-citrate synthase (Rattus norvegicus, UniProt P16638); experiment: Inhibitory activity against rat ATP-citrate lyase activity by the […] dehydrogenase catalyzed reduction of oxaloacetate by NADH.; how it was run: as §1
T2 sequence (P16638 whole entry): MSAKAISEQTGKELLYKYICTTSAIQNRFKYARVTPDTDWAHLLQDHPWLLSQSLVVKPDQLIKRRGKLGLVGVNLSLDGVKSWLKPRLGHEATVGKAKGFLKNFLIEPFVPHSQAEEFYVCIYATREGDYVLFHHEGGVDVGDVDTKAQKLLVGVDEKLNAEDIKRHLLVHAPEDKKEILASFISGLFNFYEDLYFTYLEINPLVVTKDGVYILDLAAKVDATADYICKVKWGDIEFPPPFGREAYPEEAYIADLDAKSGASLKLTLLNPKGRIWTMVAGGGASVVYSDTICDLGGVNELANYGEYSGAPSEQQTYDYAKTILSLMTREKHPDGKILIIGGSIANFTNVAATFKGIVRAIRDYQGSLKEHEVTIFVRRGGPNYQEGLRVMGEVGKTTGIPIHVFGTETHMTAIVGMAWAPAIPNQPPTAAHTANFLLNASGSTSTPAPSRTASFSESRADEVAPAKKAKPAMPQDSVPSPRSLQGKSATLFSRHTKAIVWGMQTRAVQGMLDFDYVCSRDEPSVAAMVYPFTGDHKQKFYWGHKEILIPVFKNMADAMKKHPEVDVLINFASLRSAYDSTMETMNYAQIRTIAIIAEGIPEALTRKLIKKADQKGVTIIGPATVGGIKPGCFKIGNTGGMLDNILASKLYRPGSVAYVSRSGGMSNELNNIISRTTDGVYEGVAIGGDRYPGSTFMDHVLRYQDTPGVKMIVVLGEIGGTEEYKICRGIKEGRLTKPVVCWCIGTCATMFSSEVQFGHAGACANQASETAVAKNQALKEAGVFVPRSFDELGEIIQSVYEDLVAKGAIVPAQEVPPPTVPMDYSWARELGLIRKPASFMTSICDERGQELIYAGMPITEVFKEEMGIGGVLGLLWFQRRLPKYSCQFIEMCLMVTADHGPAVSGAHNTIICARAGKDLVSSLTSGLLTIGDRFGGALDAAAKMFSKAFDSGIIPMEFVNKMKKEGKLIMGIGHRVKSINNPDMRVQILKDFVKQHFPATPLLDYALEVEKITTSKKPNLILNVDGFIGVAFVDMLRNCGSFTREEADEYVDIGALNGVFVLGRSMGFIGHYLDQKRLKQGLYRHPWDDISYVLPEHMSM

[3] = target: T2, ATP-citrate synthase; experiment: Inhibition of recombinant ATP-Citrate Lyase activity as […] dehydrogenase catalyzed reduction of oxaloacetate by NADH; details: in the assay text read “purified rat ATP-Citrate Lyase” for “recombinant ATP-Citrate Lyase”; how it was run: as §1
[4] = tested on: HepG2; experiment: Percent control of ATP levels in human hepatoma cell line, HepG2 at 1000 uM concentration; type: functional
How it was run: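 Serum-starved HepG2 cells (grown to 80–90% confluence in DMEM/10% FCS, then overnight without serum) were exposed to vehicle or compound at the stated final concentration for 2.5 h. Cellular ATP was then measured as a toxicity check and expressed as % of vehicle control.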

[5] = tested on: HepG2; experiment: Percent reduction of cholesterol synthesis in human hepatoma cell line, HepG2 at 1000 uM concentration; type: functional; design: scale not given: the % may be the effect or the level left
How it was run: (§2)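 HepG2 cells were grown in DMEM with Hepes, bicarbonate, glutamine and 10% FCS to 80–90% confluence, then kept overnight serum-free. Vehicle or compound was added at the stated final concentration for 2.5 h. ³H2O (71 μCi/mmol) was present for the final 90 min. Synthesis rates came from ³H incorporated into cellular cholesterol or fatty acids, relative to vehicle control.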

[6] = tested on: HepG2; experiment: Percent reduction of fatty acid synthesis in human hepatoma cell line, HepG2 at 1000 uM concentration; type: functional; design: scale not given: the % may be the effect or the level left; how it was run: as §2
[7] = target: T3, ATP-citrate synthase (Homo sapiens, UniProt P53396); experiment: Inhibitory activity against human recombinant ATP-Citrate Lyase was measured by the […] dehydrogenase catalyzed reduction of oxaloacetate by NADH; how it was run: as §1
T3 sequence (P53396 whole entry): T1 sequence (whole entry)

Ki [2] | Structure (SMILES) | further results
 | O=C(O)CC(O)(CSCCCCCCc1cccnc1)C(=O)O (configuration not stated) | inhibition [1]: 35%
69 µM | O=C(O)CC(O)(CSCCCCCCc1ccccc1Cl)C(=O)O (configuration not stated) | 
120 µM | O=C(O)CC(O)(CSCCCCCCc1ccc(F)cc1)C(=O)O (configuration not stated) | 
110 µM | O=C(O)CC(O)(CSCCCCCCc1ccc(Cl)c(Cl)c1)C(=O)O (configuration not stated) | 
 | COc1ccc(CCCCCCSCC(O)(CC(=O)O)C(=O)O)cc1 (configuration not stated) | Ki [3]: 280 µM
2.9 µM | O=C(O)CC(O)(CCSCCCCCc1ccc(Cl)cc1Cl)C(=O)O (configuration not stated) | 
64 µM | O=C(O)CC(O)(CSCCCCCS(=O)(=O)c1ccc(Cl)cc1Cl)C(=O)O (configuration not stated) | 
 | O=C(O)CC(O)(CSCCCCCCc1ccc(Cl)cc1Cl)C(=O)O (configuration not stated) | Control [4]: 100%; Ki [3]: 3.3 µM; Control [5]: 116%; Control [6]: 107%
 | O=C(O)CC(O)(CSCCCCCCc1ccc2ccccc2c1)C(=O)O (configuration not stated) | Ki [3]: 93 µM
88 µM | O=C(O)CC(O)CSCCCCCCc1ccc(Cl)cc1Cl (configuration not stated) | 
131 µM | O=C(O)CC(CSCCCCC[S+]([O-])c1ccc(Cl)cc1Cl)C(=O)O (configuration not stated) | 
21 µM | O=C(O)CC(O)(CSCCCCCc1ccccc1-c1ccccc1)C(=O)O (configuration not stated) | 
 | O=C(O)CC(O)(CSCCCCCCc1cccc2ccccc12)C(=O)O (configuration not stated) | Ki [3]: 63 µM
18 µM | O=C(O)CC(O)(CSCCCCCCc1ccccc1-c1ccccc1)C(=O)O (configuration not stated) | 
300 µM | O=C(O)CC(O)(CSCCCCCCCCCc1ccc(Cl)cc1Cl)C(=O)O (configuration not stated) | 
38 µM | O=C(O)CC(O)(CSCCCCCCc1ccc(-c2ccccc2)cc1)C(=O)O (configuration not stated) | 
 | O=C(O)CC(O)(CSCCCCCCc1ccncc1)C(=O)O (configuration not stated) | inhibition [1]: 20%
25 µM | O=C(O)CCCSCCCCCCc1ccc(Cl)cc1Cl | 
226 µM | O=C(O)CC(O)(CSCCCCCc1ccc(-c2ccccc2)cc1)C(=O)O (configuration not stated) | 
 | O=C(O)CC(O)(CSCCCCCCc1ccccc1)C(=O)O (configuration not stated) | Ki [7]: 320 µM; Ki [3]: 710 µM
10 µM | O=C(O)CC(O)(CSCCCCCSc1ccc(Cl)cc1Cl)C(=O)O (configuration not stated) | 
175 µM | O=C(O)CC(O)(CSCCCCNS(=O)(=O)c1ccc(Cl)cc1Cl)C(=O)O (configuration not stated) | 
7.2 µM | O=C(O)CC(O)(CSCCCCCCCc1ccc(Cl)cc1Cl)C(=O)O (configuration not stated) | 
33 µM | O=C(O)CC(O)(CSCCCC/C=C/c1ccc(Cl)cc1Cl)C(=O)O (configuration not stated) | 
178 µM | CN(CCCCSCC(O)(CC(=O)O)C(=O)O)S(=O)(=O)c1ccc(Cl)cc1Cl (configuration not stated) | 
420 µM | O=C(O)CC(O)(CSCCCCCCc1ccc(O)cc1)C(=O)O (configuration not stated) | 
2.6 µM | O=C(O)CC(CSCCCCCCc1ccc(Cl)cc1Cl)C(=O)O (configuration not stated) | 
 | O=C(O)CC(O)(CSCCCCCCc1ccccc1Cc1ccccc1)C(=O)O (configuration not stated) | Ki [3]: 94 µM
